A short description of series [1]: Effective dose that would give a 25% increase in the survival time against the ascitic sarcoma 180 in mice. The format is functional, Mus musculus. The procedure, abridged: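 Swiss mice given 10⁶ ascitic sarcoma 180 cells ip on day 0, then one ip dose of compound daily on days 1-3, with several dose levels. T/C is the mean survival of treated mice over the survival of untreated mice. ED25 is the daily dose giving T/C = 125%, interpolated or extrapolated from a semilog plot of T/C vs. log dose.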

A short description of series [2]: Solubility in water was determined. The format is physicochemical.
Series [3] can be described thus: Partition coefficient (logP). The format is physicochemical. The note with it: octanol/water. The procedure, abridged: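 Shake-flask method: four samples per compound (1.50–20.0 mg) each equilibrated between known volumes of 1-octanol and water. Solute concentration measured spectroscopically in the water phase; octanol-phase concentration taken by difference. Partition coefficient is the ratio of the two concentrations.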

A short description of series [4]: Tested for acute toxicity which is the single dose given intraperitoneally that will kill one-half of the mice within 5 days. The format is organism-based. As to conditions: mouse, in vivo, ip.
For series [5], the system named is Mus musculus. Put plainly: Maximum survival by an optimum dose at 4 mg/kg in treated to that of untreated mice. The format is functional.
The subject of series [6] is Mus musculus. As to the kind of experiment: Maximum survival by an optimum dose at 80 mg/kg in treated to that of untreated mice. The format is functional.
Series [7] deals with Mus musculus. Put plainly: Maximum survival by an optimum dose at 3 mg/kg in treated to that of untreated mice. The series is classed as functional.
Series [8] concerns Mus musculus. As to the kind of experiment: Maximum survival by an optimum dose at 25 mg/kg in treated to that of untreated mice. The format is functional.
Series [9] concerns Mus musculus. As to the kind of experiment: Maximum survival by an optimum dose at 7 mg/kg in treated to that of untreated mice. The series is classed as functional.
Series [10] deals with Mus musculus. Put plainly: Maximum survival by an optimum dose at 20 mg/kg in treated to that of untreated mice. The series is classed as functional.
The test system of series [11] is Mus musculus. As to the kind of experiment: Maximum survival by an optimum dose at 6 mg/kg in treated to that of untreated mice. The series is classed as functional.
Series [12] deals with Mus musculus. Put plainly: Maximum survival by an optimum dose at 100 mg/kg in treated to that of untreated mice. The format is functional.
The subject of series [13] is Mus musculus. Put plainly: Maximum survival by an optimum dose at 60 mg/kg in treated to that of untreated mice. The series is classed as functional.
For series [14], the system named is Mus musculus. Put plainly: Maximum survival by an optimum dose at 30 mg/kg in treated to that of untreated mice. The format is functional.
[15] abbreviates: Mus musculus, Sarcoma-180, read-out: ED25.

≈ marks a conversion by molar mass, not a printed value.

In the case of `COC1=C(Cl)C(=O)c2ccccc2C1=O`, the ED25 in series [1] amounted to 0.011 mmol/kg; in series [1] (setting [15]), 2.49 mg/kg. Further, in [2], the concentration in solution (solubility) came to 39.3 µg/mL (≈ 177 µM). For the same molecule, in series [3] (read-out: logP), the logP was 2.15. Moreover, the LD50 at 120 h in series [4] was 14 mg/kg. Moreover, in the series on Mus musculus [5], the Optimal dose is on record as 315%.

For the molecule `O=C1C(Cl)=C(Nc2ccccc2)C(=O)c2ccccc21`, the ED25 is 0.331 mmol/kg in series [1] and 94 mg/kg in series [1] (setting [15]). For the same molecule, in [2], the concentration in solution (solubility) was 2.4 µg/mL (≈ 8.46 µM). The logP in series [3] was determined as 4.04. The molecule also returned an Optimal dose in the series with Mus musculus [6] of 117%. The molecule also gave an LD50 at 120 h in series [4] of 1600 mg/kg.

With `O=C1C=CC(=O)c2ccccc21` [NAPHTHOQUINONE], the ED25 in series [1] was 0.012 mmol/kg; in series [1] (setting [15]), 1.9 mg/kg. Moreover, the Optimal dose with Mus musculus [7] turned out to be 347%. Further, the concentration in solution in series [2] (solubility) was 89.4 µg/mL (≈ 565 µM). Besides, the logP in series [3] (read-out: logP) was found to be 1.74. In addition, in series [4], the LD50 at 120 h was determined as 5.5 mg/kg.

With `O=C1C=C(O)C(=O)c2ccccc21` [LAWSONE], the values for the ED25 in series [1] and in series [1] (setting [15]) were 0.19 mmol/kg and 33 mg/kg, respectively. For the same molecule, the concentration in solution in series [2] (solubility) was 255 µg/mL (≈ 1460 µM). In series [3] (read-out: logP), the logP was found to be 1.07. The molecule further had an LD50 at 120 h in [4] of 100 mg/kg. In the series on Mus musculus [8], this molecule yielded an Optimal dose of 104%.

Take `CCCOC1=C(Cl)C(=O)c2ccccc2C1=O`: the Optimal dose with Mus musculus [9] was determined as 271%. Besides, the ED25 in [1] came to 0.01 mmol/kg; in series [1] (setting [15]), 2.45 mg/kg. The logP in series [3] (read-out: logP) was found to be 2.95. The LD50 at 120 h in series [4] is 20 mg/kg.

Regarding `NC1=C(Cl)C(=O)c2ccccc2C1=O`, the ED25 in series [1] was determined as 0.123 mmol/kg; in series [1] (setting [15]) it was 25.5 mg/kg. In addition, in the series on Mus musculus [10], the Optimal dose is listed as 112%. The solubility in [2] amounted to 37.7 µg/mL (≈ 182 µM). Further, in [3] (read-out: logP), the logP turned out to be 2.08. The molecule further yielded an LD50 at 120 h in series [4] of 800 mg/kg.

Regarding `CCOC1=C(Cl)C(=O)c2ccccc2C1=O`, the ED25 in series [1] was 0.008 mmol/kg; in series [1] (setting [15]), 1.97 mg/kg. This molecule displayed an Optimal dose in the series with Mus musculus [7] of 230%. The molecule also gave a solubility in [2] of 34.1 µg/mL (≈ 144 µM). Besides, the logP in series [3] (read-out: logP) is 2.61. In series [4], this molecule gave an LD50 at 120 h of 16 mg/kg.

For `O=C1C(Cl)=C(Cl)C(=O)c2ccccc21` [Dichlon], the ED25 in series [1] was determined as 0.022 mmol/kg; in [1] (setting [15]), 4.89 mg/kg. The molecule also came in with an Optimal dose with Mus musculus [11] of 189%. Moreover, in series [3] (read-out: logP), the logP stood at 3.16.

Turning to `O=C1C(=O)c2ccccc2C(O)=C1C1CCCC1`, the figures for the ED25 in [1] and in [1] (setting [15]) were 0.582 mmol/kg and 141 mg/kg, respectively. The concentration in solution in series [2] (solubility) was 9.5 µg/mL (≈ 39.2 µM). The same molecule showed an Optimal dose in the series on Mus musculus [12] of 116%. For the same molecule, the logP in [3] (read-out: logP) was determined as 2.69. Moreover, in [4], the LD50 at 120 h worked out at 400 mg/kg.

As for `CC(=O)NC1=C(Cl)C(=O)c2ccccc2C1=O`, the ED25 in series [1] stood at 0.01 mmol/kg; in series [1] (setting [15]), 2.97 mg/kg. Besides, the solubility in [2] came out at 106 µg/mL (≈ 425 µM). Moreover, the logP in series [3] (read-out: logP) came to 1.42. Besides, the LD50 at 120 h in [4] was determined as 11 mg/kg. Besides, in the series with Mus musculus [5], the Optimal dose is given as 284%.

`COC1=CC(=O)c2ccccc2C1=O` [2-Methoxy-1,4-naphthoquinone]: the ED25 amounted to 0.262 mmol/kg in series [1] and 49.3 mg/kg in series [1] (setting [15]). Moreover, in [2], the concentration in solution (solubility) came to 31.3 µg/mL (≈ 166 µM). Moreover, the logP in [3] (read-out: logP) is 1.59. The Optimal dose in the series on Mus musculus [13] is reported as 154%. This molecule also came in with an LD50 at 120 h in series [4] of 320 mg/kg.

Turning to `CC1=CC(=O)c2ccccc2C1=O` [MENADIONE], the ED25 was found to be 0.174 mmol/kg in series [1] and 30 mg/kg in [1] (setting [15]). The same molecule registered a solubility in series [2] of 10.6 µg/mL (≈ 61.6 µM). The logP in [3] (read-out: logP) is 2.25. For the same molecule, the LD50 at 120 h in [4] is 150 mg/kg. The molecule further gave an Optimal dose with Mus musculus [14] of 126%.

The values above are taken from ChEMBL document CHEMBL1122365, “Substituted 1,4-naphthoquinones vs. the ascitic sarcoma 180 of mice” (J Med Chem, 1983).
